Compound activity as filed in PubChem.
Only a selection was taken, and hits are over-represented in it overall.
INS-1E rescue = protection of INS-1E cells from cytokine death, primary screen, ATP luminescence, single point; 20,000 tested, 0.1% active; AID 488910, 2010; INS-1E cytokine-induced death, 48 h; normalised: neutral wells 0, positive control 100; protection from cytokine-induced ATP loss, % at 10 µM;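 active means mean replicate protection from cytokine-induced ATP loss at least 50% and at least 75% of replicates each reaching 50%; inconclusive means meets only one of the two criteria, mean or replicate share; inactive means fails both the mean and replicate share criteria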
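Material: INS-1E rat cells; Quantity: 8000 cells/well; Buffer or medium: phenol-red-free RPMI with 5% fetal bovine serum; Probe or stimulus: cytokine cocktail of IFN-γ, TNF-α and IL-1β; Compound dosing: single test concentration per compound, delivered by pin transfer; Incubation: 48 h co-treatment, 10 min post-lysis read; Signal: CellTiter-Glo luminescence.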
T cruzi HTS = inhibitors of intracellular Trypanosoma cruzi, primary screen, cell-based, plate reader, single point, set 2; intracellular Trypanosoma cruzi in host cells; activity score (inhibition), % at 5.01 µM; 22,000 tested, 4.9% active; in the data active means activity score above about 55%; inconclusive means no clear call, values can overlap the other calls;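 further: parasites and compound incubated about four days before reading; 0% = median of neutral control wells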
YB-1 expr inh = inhibitors of YB-1 gene expression, primary screen, cell-based, fluorescence; AID 434959, 2010; U2OS, qRT-PCR YB-1 vs CDIP delta delta Cp, 16 h; hits give high values; zero = DMSO, each unit about twofold; delta delta Cp (YB-1 minus CDIP) (concentration not given with the values); 30,000 tested, 0.37% active;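 active means delta delta Cp rounded down to an integer at or above 3, about 3 SD of DMSO wells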;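 further: higher means less YB-1 transcript or more CDIP transcript relative to DMSO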
Active calls of the source: *; ? = inconclusive; nt = not tested or not shown.

SMILES	INS-1E rescue	T cruzi HTS	YB-1 expr inh
C[C@H]1CN([C@@H](C)CO)C(=O)c2cc(NS(=O)(=O)c3ccccc3)ccc2O[C@@H]1CN(C)Cc1ccc2c(c1)OCO2	-9.8	54.1	0.275
C[C@H]1CN([C@@H](C)CO)C(=O)c2cc(NC(=O)NC3CCCCC3)ccc2O[C@H]1CN(C)Cc1ccc(Oc2ccccc2)cc1	-34.2	0.0	1.78
C[C@@H]1CN([C@@H](C)CO)C(=O)Cc2cc(NC(=O)Nc3ccc(F)cc3)ccc2O[C@@H]1CN(C)Cc1ccc(C(F)(F)F)cc1	-32.0	79.8*	-0.0243
COC(=O)CCCCCCC(=O)N/N=C/c1ccc([N+](=O)[O-])s1	-62.0	80.9*	0.224
C[C@@H]1CN([C@H](C)CO)C(=O)c2cc(NC(=O)NC3CCCCC3)ccc2O[C@@H]1CN(C)C(=O)Nc1cccc2ccccc12	5.0	3.3	0.292
C[C@H]1CN([C@@H](C)CO)C(=O)CCCn2cc(nn2)CO[C@H]1CN(C)C(=O)c1ccc(N2CCN(C)CC2)cc1	nt	-20.7	-0.0957
C[C@@H]1CN([C@H](C)CO)C(=O)Cc2cc(NS(=O)(=O)c3ccc(F)cc3)ccc2O[C@H]1CN(C)Cc1ccc(-c2ccccc2)cc1	-13.2	62.1*	0.646
C[C@@H]1CCCCO[C@@H](CN(C)Cc2ccc(Cl)c(Cl)c2)[C@@H](C)CN([C@H](C)CO)C(=O)c2cc(NC(=O)CCC(F)(F)F)ccc2O1	-32.2	63.1*	-0.286
COc1ccc(CN(C)C[C@H]2OCCCC[C@@H](C)Oc3ccc(NC(=O)Nc4ccc(C(F)(F)F)cc4)cc3C(=O)N([C@H](C)CO)C[C@@H]2C)cc1	-33.0	66.8*	-0.327
COc1ccc(CN(C)C[C@@H]2OCCCC[C@@H](C)Oc3ccc(NC(=O)Nc4ccc(OC)cc4)cc3C(=O)N([C@H](C)CO)C[C@@H]2C)cc1	-14.5	?	0.319
CC1=N/C(=C\c2sccc2C)C(=O)O1	nt	nt	-0.209
C[C@@H]1CN([C@@H](C)CO)C(=O)c2cccc(NC(=O)c3nc4ccccc4s3)c2O[C@@H]1CN(C)C(=O)Nc1ccc2c(c1)OCO2	-14.0	9.7	-0.421
C[C@@H]1CN([C@H](C)CO)C(=O)c2cccc(NC(=O)C3CCCCC3)c2O[C@H]1CN(C)Cc1ccc(C(F)(F)F)cc1	-53.9	78.3*	-0.0624
Cc1ccc(S(=O)(=O)N(C)C[C@H]2Oc3c(NC(=O)C4CC4)cccc3C(=O)N([C@H](C)CO)C[C@H]2C)cc1	2.6	-4.2	0.169
Cc1noc(C)c1S(=O)(=O)Nc1ccc2c(c1)C(=O)N([C@H](C)CO)C[C@H](C)[C@H](CN(C)Cc1ccc(-c3ccccc3)cc1)O2	-16.8	65.3*	0.156
COc1ccc(NC(=O)Nc2cccc3c2O[C@@H](CN(C)Cc2ccc(Oc4ccccc4)cc2)[C@@H](C)CN([C@H](C)CO)C3=O)cc1	-47.6	63.0*	0.0433
C[C@H]1CN([C@@H](C)CO)C(=O)c2cc(NC(=O)CCCN(C)C)ccc2O[C@@H]1CN(C)CC1CCCCC1	nt	0.3	-0.0679
C[C@@H]1CN([C@@H](C)CO)C(=O)c2cc(NC(=O)Cc3cn(C)c4ccccc34)ccc2O[C@@H]1CN(C)S(C)(=O)=O	nt	-13.8	0.273
C[C@H](CO)N1C[C@H](C)[C@H](CN(C)C(=O)Nc2ccc(F)cc2)Oc2c(NC(=O)c3ccc(-c4nccs4)cc3)cccc2C1=O	14.3	-12.0	-0.468
COc1ccc(NC(=O)N(C)C[C@@H]2Oc3ccc(NC(=O)C4CC4)cc3C(=O)N([C@@H](C)CO)C[C@@H]2C)cc1	2.0	-8.7	0.37
C[C@@H]1CN([C@@H](C)CO)C(=O)c2cccc(NC(=O)Nc3ccc(C(F)(F)F)cc3)c2O[C@@H]1CN(C)Cc1ccc(-c2ccccc2)cc1	-86.0	64.9*	-0.273
C[C@H]1CN([C@@H](C)CO)C(=O)c2cccc(NC(=O)Nc3ccccc3)c2O[C@@H]1CN(C)Cc1ccc(Cl)c(Cl)c1	-13.1	8.8	0.105
C[C@H]1CN([C@@H](C)CO)C(=O)c2cccc(NC(=O)c3nc4ccccc4s3)c2O[C@H]1CN(C)Cc1ccc(C(F)(F)F)cc1	-48.5	48.7	0.0871
C[C@@H]1CN([C@H](C)CO)C(=O)c2cccc(NC(=O)c3ccncc3)c2O[C@H]1CN(C)Cc1ccc(-c2ccccc2)cc1	-22.2	83.8*	0.188
COc1ccc(S(=O)(=O)Nc2ccc3c(c2)CC(=O)N([C@@H](C)CO)C[C@H](C)[C@H](CN(C)CC2CCCCC2)O3)cc1	14.0	21.9	0.269
SMILES	INS-1E rescue	T cruzi HTS	YB-1 expr inh
CC/C=C\C[C@@H]1C(=O)C=C[C@@H]1CCCCCCCC(=O)O	nt	nt	1.39
Cc1noc(C)c1S(=O)(=O)Nc1ccc2c(c1)CC(=O)N([C@H](C)CO)C[C@H](C)[C@H](CN(C)Cc1ccc(Oc3ccccc3)cc1)O2	-26.6	nt	-0.724
C[C@@H]1CN([C@@H](C)CO)C(=O)Cc2cc(NC(=O)Cn3cnnn3)ccc2O[C@@H]1CN(C)C(=O)Nc1ccccc1	4.1	-16.1	0.00493
C[C@@H]1CN([C@H](C)CO)C(=O)c2cccc(NC(=O)c3ccncc3)c2O[C@@H]1CN(C)S(=O)(=O)c1ccc(F)cc1	15.4	-5.2	-0.0145
C[C@@H]1CN([C@H](C)CO)C(=O)c2cccc(NC(=O)C3CC3)c2O[C@@H]1CN(C)Cc1ccc(C(F)(F)F)cc1	-1.4	-17.1	-0.392
CCNC(=O)c1ccc(Cl)s1	nt	nt	-0.201
C[C@@H]1CN([C@H](C)CO)C(=O)Cc2cc(NC(=O)Nc3ccc(C(F)(F)F)cc3)ccc2O[C@@H]1CN(C)S(=O)(=O)c1ccc(F)cc1	-8.6	71.6*	0.0518
C[C@@H]1CN([C@H](C)CO)C(=O)c2cccc(NC(=O)c3nc4ccccc4s3)c2O[C@@H]1CN(C)Cc1ccc(Cl)c(Cl)c1	-28.3	7.8	0.293
C[C@H]1CN([C@@H](C)CO)C(=O)Cc2cc(NC(=O)C3CC3)ccc2O[C@@H]1CN(C)Cc1ccc(C(F)(F)F)cc1	-0.2	74.2*	-0.58
Cc1cc(C(=O)Nc2cccc3c2O[C@@H](CN(C)S(=O)(=O)c2cccs2)[C@@H](C)CN([C@@H](C)CO)C3=O)n(C)n1	10.4	-1.4	0.72
Cc1ccc(S(=O)(=O)Nc2ccc3c(c2)CC(=O)N([C@H](C)CO)C[C@H](C)[C@H](CN(C)S(=O)(=O)c2ccc(F)cc2)O3)cc1	12.7	-4.6	-0.0474
C[C@@H]1CN([C@H](C)CO)C(=O)Cc2cc(NS(=O)(=O)c3ccc(F)cc3)ccc2O[C@@H]1CN(C)Cc1ccc(-c2ccccc2)cc1	-25.5	68.0*	0.966
C[C@@H]1CN([C@@H](C)CO)C(=O)c2cccc(NC(=O)CCCCCC(=O)Nc3ccccc3N)c2O[C@@H]1CN(C)Cc1ccccc1	23.8	19.3	-0.00569
